This is a sample that favours compounds with a hit; in the whole collection about 1.5% have one here.
CXCR6 inh: inhibitors of human CXCR6 receptor; 360,000 tested, 0.36% active; inhibition, % at 20 µM; CHO-K1 PathHunter CXCR6 beta-arrestin, luminescence; in the data active = inhibition above about 34%, passing the limit was not always enough;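 note: antagonist mode with CXCL16 agonist at 10 nM final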
EBI2 block: antagonists of human EBI2 receptor. inhibition, % at 5 µM. EBI2 beta-arrestin recruitment, luminescence, 7a,25-OHC stimulated. 360,000 tested, 0.81% active. P32249; in the data active = inhibition above about 38%;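 note: enzyme fragment complementation signal reports receptor beta-arrestin coupling in cells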
APJ agonist: activates the human apelin receptor APJ; P35414; 330,000 tested, 0.11% active; CHO-K1 APJ PathHunter beta-arrestin, luminescence; 0% DMSO wells, 100% apelin; AID 2520; activation, % at 20 µM;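 active = activation more than six SD over the plate average, tested at 20 µM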
Target sequence (P35414 whole entry, looked up): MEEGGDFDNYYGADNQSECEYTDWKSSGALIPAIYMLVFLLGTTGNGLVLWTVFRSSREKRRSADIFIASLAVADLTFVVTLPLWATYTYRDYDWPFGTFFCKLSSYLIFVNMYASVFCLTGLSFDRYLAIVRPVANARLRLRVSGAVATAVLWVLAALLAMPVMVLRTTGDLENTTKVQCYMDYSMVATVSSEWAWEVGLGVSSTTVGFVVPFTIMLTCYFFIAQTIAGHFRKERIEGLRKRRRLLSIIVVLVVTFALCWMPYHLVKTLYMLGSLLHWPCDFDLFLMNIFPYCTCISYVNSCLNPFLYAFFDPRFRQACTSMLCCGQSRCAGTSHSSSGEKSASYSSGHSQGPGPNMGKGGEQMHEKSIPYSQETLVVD
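Assay system: CHO-K1 cells stably expressing ProLink-tagged human APJ and arrestin–beta-gal acceptor. Compound dosing: 20 µM single point, 1% DMSO. Times: 16-18 h seeding, 90 min dark compound exposure, 60 min detection. Detection: beta-gal luminescence. Evaluation: APJ–arrestin association signal. Controls: negative DMSO alone, positive Apelin-13 at 10 nM.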
APJ antag: APJ receptor antagonism | CHO-K1 APJ beta-arrestin complementation, luminescence | P35414 | 330,000 tested, 0.32% active | AID 2521 | inhibition, % at 20 µM;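 active = inhibition above about 40% at 20 µM, limit read from the data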;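 note: cells challenged with 10 nM apelin-13 agonist together with compound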
CCR6 antagonist: CCR6 (human) receptor antagonism. inhibition, % at 20 µM. AID 493098. CHO-K1 CCR6 PathHunter beta-arrestin, luminescence, CCL20-stimulated. 340,000 tested, 0.49% active;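 active = compounds whose inhibition of the agonist-driven luminescence signal at 20 µM reaches about 50%, limit read from the data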;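 note: cells stimulated with CCL20 at 14 nM final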
EBI2 antag conf: EBI2 (human) antagonism, single concentration confirmation. inhibition, % at 5 µM. EBI2 beta-arrestin luminescence, 7a,25-OHC antagonism. shares compounds with EBI2 block. AID 651997. 2,400 tested, 29% active;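 active = inhibition of at least 50%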
EBI2 ag: EBI2 agonism counter-screen | AID 652000 | shares compounds with EBI2 block | activation, % at 5 µM | EBI2-expressing cells, agonist mode, luminescence, 60 min; 0% vehicle, 100% 7α,25-dihydroxycholesterol control | 2,400 tested, under 10 active;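 active = activation of at least 50%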
bGal counter: counter-screen for EBI2 antagonists: E. coli beta-galactosidase inhibition; shares compounds with EBI2 block; purified beta-galactosidase, luminescent Galacton Star, 15 min; inhibition, % at 5 µM; 2,400 tested, 1% active;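 active = replicate-average signal at least 3 plate SD below neutral wells, shown as high inhibition, flagging enzyme-inhibiting false positives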;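 note: higher means stronger loss of beta-gal luminescence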
A number is an active result; n = inactive; x = not tested or not shown.

SMILES	CXCR6 inh	EBI2 block	APJ agonist	APJ antag	CCR6 antagonist	EBI2 antag conf	EBI2 ag	bGal counter
Cc1ccc(CNC(=O)C2CCC(CNS(=O)(=O)c3cccc4cccnc34)CC2)cc1 (configuration not stated)	n	50.3	n	n	n	n	n	n
O=C(/C=C/c1ccc(Cl)c(Cl)c1)N1CCc2ccccc21	n	n	n	n	n	x	x	x
CCc1ccc(C2CC(c3ccc(Cl)cc3)=NNC2=O)cc1 (configuration not stated)	n	61.4	n	n	n	n	n	n
CCOC(=O)C1(CC2CCCCO2)CCN(C(=O)Nc2cccc(SC)c2)CC1 (configuration not stated)	n	n	n	n	n	x	x	x
CCN(CC(=O)Nc1ccccc1C(F)(F)F)C(=O)c1ccc(-n2nc(C)c(CCC(=O)OC)c2C)cc1	n	n	x	x	n	x	x	x
O=C1[C@H]2[C@@H](c3ccc(F)cc3)N3C(=O)N(c4ccc(Br)cc4)C(=O)[C@@]3(Cc3ccccc3)[C@H]2C(=O)N1C1CCCCC1	n	n	n	n	n	x	x	x
COc1ccc(NC(=O)C2CCC(CNS(=O)(=O)c3cccs3)CC2)cc1 (configuration not stated)	n	47	n	n	n	n	n	n
COc1ccc(N/C=C(\C#N)c2ccc(OCCCF)cc2)cc1	n	72	n	n	n	n	n	n
Cc1ccc(C(=O)NNC(=O)/C=C\C(=O)O)cc1	n	n	n	n	n	x	x	x
CCOc1cccc(C(=O)Nc2ccccc2C(=O)N2CCOCC2)c1	n	n	n	n	n	x	x	x
CC(=O)c1ccc(N2CCN(C(=O)COc3ccc4ccccc4c3)CC2)cc1	n	n	x	x	x	x	x	x
CCOc1ccccc1CN(Cc1ccco1)S(=O)(=O)c1ccc(-n2cnnn2)c(OC)c1	n	49	x	x	n	n	n	n
O=C(/C=C/c1ccc(Cl)cc1)N(Cc1ccccc1)c1ccccn1	n	41	n	n	n	n	n	n
CCOC(=O)C1(CC2CCCCO2)CCN(C(=O)Nc2ccc(SC)cc2)CC1 (configuration not stated)	n	40.4	n	n	n	n	n	n
O=C(Nc1ccc(Cl)cc1)N1CCC(c2nc(-c3ccc(F)cc3)no2)CC1	n	52.6	n	n	n	n	n	n
O=C(COc1ccccc1Cl)N1CCN(c2ccc([N+](=O)[O-])c(N3CCCCC3)c2)CC1	n	n	n	n	n	x	x	x
CC(=O)c1ccc([N+](=O)[O-])c(CS(=O)(=O)c2ccc(Cl)cc2)c1	n	n	n	n	n	x	x	x
Cc1ccc(N(CC(=O)NC(C)(C)C)C(=O)CCC(=O)Nc2ccccn2)cc1	n	n	x	x	x	x	x	x
O=C(Nc1ccccc1F)Nc1ccccc1N1CCCCC1	n	53	n	n	n	n	n	n
COc1ccc(NC(=O)Nc2ccc3c(c2)C(=O)N([C@@H](C)CO)C[C@@H](C)[C@@H](CN(C)CC2CCCCC2)O3)cc1	n	n	n	n	n	x	x	x
CCn1nc(NS(=O)(=O)c2ccc(NC(C)=O)cc2)c2cc3cc(C)ccc3nc21	n	n	n	n	n	x	x	x
CCc1cccc(NC(=O)CN(c2ccc(C)cc2)S(=O)(=O)c2c(C)noc2C)c1	n	n	n	n	n	x	x	x
O=C(/C=C/c1ccc(Cl)cc1)N1CCN(Cc2ccccc2)CC1	n	97	n	n	n	89	n	n
COc1ccccc1N1CCN(C(=O)c2cc(-c3ccc(C)cc3)on2)CC1	n	64	n	n	n	n	n	n
CCOc1ccc(Br)cc1S(=O)(=O)Nc1ccc(NC(=O)c2ccccc2C)cc1	n	n	n	n	n	x	x	x
SMILES	CXCR6 inh	EBI2 block	APJ agonist	APJ antag	CCR6 antagonist	EBI2 antag conf	EBI2 ag	bGal counter
COc1ccc(C(=O)OCc2ccccc2C#N)cc1S(=O)(=O)N1CCOCC1	n	n	x	x	x	x	x	x
Cc1ccc(N(C(=O)c2snc(C(N)=O)c2N)C(C(=O)NC2CCCC2)c2ccc(C)o2)cc1 (configuration not stated)	n	68	n	n	n	70	n	n
COc1ccc2[nH]c(C(=O)N3CCC(Cc4ccccc4)CC3)cc2c1	n	84	n	n	n	51	n	n
Cc1ccc(C)c(N2CCN(C(=O)c3ccc4c(c3)c(C)c(C)n4C)CC2)c1	n	73	n	n	n	58	n	n
Cn1cc(C(=O)c2ccc(Cl)cc2)cc1-c1nc2ccccc2n1C	n	64	n	n	n	n	n	n
Cc1ccc(C(=O)N2CCC3(CC2)Oc2ccc(Cl)cc2C(=O)C32CC(c3cccnc3)=NO2)s1 (configuration not stated)	n	n	n	n	n	x	x	x
COc1ccccc1N1CCN(S(=O)(=O)CCNC(=O)COc2ccccc2)CC1	n	68	x	x	x	n	n	n
Cn1c(N)c(C(=O)COC(=O)CSc2ccc(Cl)cc2)c(=O)n(C)c1=O	n	n	n	n	n	x	x	x
CN(C)c1ccc(-c2noc(C3CCN(C(=O)Nc4ccc(Cl)cc4)CC3)n2)cc1	n	82	n	n	n	57	n	n
CCOC(=O)c1ccc(N=c2sc(C(=O)OC)cc(=O)n2-c2ccc(C(=O)OCC)cc2)cc1	n	79.2	n	n	n	73.5	n	n
CC(C)c1ccc(CN2CCN(C(=O)CSc3nnnn3C3CC3)CC2)cc1	n	n	n	n	n	x	x	x
CN(c1ccc([N+](=O)[O-])cc1C(=O)Nc1ccccc1)C1CCCCC1	n	41	n	n	n	n	n	n
Cc1cc(Cl)ccc1NNC(=O)c1c(C)noc1C	n	n	n	n	n	x	x	x
COC(=O)[C@@]1(Cc2ccc(OC)cc2)[C@H]2c3cc(C(=O)N4CCCC4)n(CCc4c[nH]c5ccccc45)c3C[C@H]2CN1C(=O)c1ccccc1	n	n	x	x	x	x	x	x
COc1ccc(CN(Cc2cccnc2)S(=O)(=O)c2ccc(-n3cnnn3)c(OC)c2)cc1	n	n	n	n	n	x	x	x
COc1ccc(/C=N/n2cnn(Cc3ccccc3Cl)c2=S)cc1	n	48.9	n	n	n	n	n	n
Cc1ccc(C(=O)N2CCC(C(=O)c3c(C)cc(C)cc3C)CC2)cc1	n	43	n	n	n	n	n	n
CC1CCCC(C)N1CC(O)COCc1ccccc1F (configuration not stated)	n	n	n	n	n	x	x	x
CCN(CC)CCCN(C(=O)c1ccc(F)cc1)c1nc(-c2ccc(OC)cc2)cs1	n	n	n	n	n	x	x	x
CCCCC1(C)NC(=O)N(CC(=O)Nc2cc(S(=O)(=O)N3CCOCC3)ccc2Cl)C1=O (configuration not stated)	n	n	n	n	n	x	x	x
Cc1ccc(C)c(CN2CCC(CNC(=O)Nc3ccc(Cl)cc3)CC2)c1	n	n	n	n	n	x	x	x
O=c1[nH]c(CN2CCN(S(=O)(=O)c3cccs3)CC2)nc2c(Br)cc(Br)cc12	n	54	n	n	n	n	n	n
COc1ccc(NC(=O)c2cc3ccccc3o2)cn1	n	38.0	n	n	n	n	n	n
CCCCCOCC(O)CCC(=O)NN (configuration not stated)	n	n	n	n	n	x	x	x
CC(C1=C(CCN(C)C)Cc2ccccc21)c1ccccn1 (configuration not stated)	n	n	x	x	n	x	x	x
CC(=O)NC(=S)Nc1cccc2c(C)cc(C)nc12	n	n	n	n	n	x	x	x
Cc1ccccc1Oc1ncnc2oc(-c3ccccc3)cc12	n	65	n	n	n	n	n	n

Assay outcomes deposited in PubChem BioAssay by Sanford-Burnham Center for Chemical Genomics.
